The source of these data is ChEMBL document CHEMBL1139405, “N-Propynyl analogs of beta-phenylethylidenehydrazines: synthesis and evaluation of effects on glycine, GABA, and monoamine oxidase” (Bioorg Med Chem, 2008).

The target in series [1] is 4-aminobutyrate aminotransferase, mitochondrial (Homo sapiens) (UniProt P80404). Description: Inhibition of GABA-transaminase at 10 uM. The method in brief: (§1)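 In vitro screen: GABASE incubated with compound in incubation buffer, with GABA-T activity read by a modified colorimetric method.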
Chain of 4-aminobutyrate aminotransferase, mitochondrial (Homo sapiens) (P80404 whole entry): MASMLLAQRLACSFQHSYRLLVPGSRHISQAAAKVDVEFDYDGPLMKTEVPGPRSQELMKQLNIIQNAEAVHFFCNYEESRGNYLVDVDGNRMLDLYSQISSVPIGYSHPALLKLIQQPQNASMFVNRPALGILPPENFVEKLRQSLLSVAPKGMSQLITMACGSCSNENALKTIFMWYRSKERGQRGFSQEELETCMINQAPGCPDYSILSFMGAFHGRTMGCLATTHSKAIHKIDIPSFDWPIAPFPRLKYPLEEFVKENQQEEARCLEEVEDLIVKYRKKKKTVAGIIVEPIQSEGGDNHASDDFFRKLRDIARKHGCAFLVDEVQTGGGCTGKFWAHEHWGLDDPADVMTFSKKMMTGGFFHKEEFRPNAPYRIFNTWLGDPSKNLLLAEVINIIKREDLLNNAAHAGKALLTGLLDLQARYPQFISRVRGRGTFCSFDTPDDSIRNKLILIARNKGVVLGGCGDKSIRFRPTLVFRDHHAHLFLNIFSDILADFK
The target is the same in series [2]. The series can be described thus: Inhibition of GABA-transaminase at 100 uM. The method, boiled down:
as §1

In series [3] the target is T1, Amine oxidase [flavin-containing] A (Rattus norvegicus, UniProt P21396).
T1 sequence (P21396 whole entry): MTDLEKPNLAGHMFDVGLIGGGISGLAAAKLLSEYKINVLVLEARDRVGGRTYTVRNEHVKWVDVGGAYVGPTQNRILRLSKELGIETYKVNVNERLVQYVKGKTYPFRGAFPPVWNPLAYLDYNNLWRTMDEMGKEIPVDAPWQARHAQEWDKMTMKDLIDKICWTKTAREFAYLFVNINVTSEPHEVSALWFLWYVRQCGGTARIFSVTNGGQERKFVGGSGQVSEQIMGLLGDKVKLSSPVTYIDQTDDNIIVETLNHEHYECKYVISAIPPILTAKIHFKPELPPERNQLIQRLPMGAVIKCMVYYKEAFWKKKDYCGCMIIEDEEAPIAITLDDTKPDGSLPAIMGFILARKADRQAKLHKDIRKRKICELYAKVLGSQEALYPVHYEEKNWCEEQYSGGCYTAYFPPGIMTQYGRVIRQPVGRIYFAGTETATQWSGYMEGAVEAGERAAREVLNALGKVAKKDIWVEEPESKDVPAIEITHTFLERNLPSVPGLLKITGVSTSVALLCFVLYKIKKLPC
The series can be described thus: Inhibition of rat brain monoamine oxidase A.

The subject of series [4] is Rattus norvegicus. The series can be described thus: Ex vivo increase in brain glycine level in Sprague-Dawley rat whole brain at 38.5 mg/kg, ip after 3 hrs relative to control. Details: dose 38.5 mg/kg. The format is functional. The method in brief:
(§2)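 Male rats (~300 g) dosed i.p. in corn oil vehicle, killed by decapitation 3, 6 or 12 h later. Whole brains were flash-frozen, homogenized in 5 volumes ice-cold water, extracted with ice-cold methanol and centrifuged. Amino acids were derivatized with OPA/isobutyryl-L-cysteine and measured by HPLC-fluorescence on a C18 column at 30 °C. Values are % of vehicle control, N = 3–5 per group.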

Series [5] deals with Rattus norvegicus. The series can be described thus: Ex vivo increase in brain glycine level in Sprague-Dawley rat whole brain at 38.5 mg/kg, ip after 6 hrs relative to control. The class given is functional. As to conditions: route intraperitoneal. The method, boiled down: as §2
The subject of series [6] is Rattus norvegicus. Description: Ex vivo increase in brain alanine level in Sprague-Dawley rat whole brain at 30 mg/kg, ip after 3 hrs relative to control. The format is functional. The conditions noted are these: route intraperitoneal. The method in brief: (§3)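 Male Sprague–Dawley rats (~300 g) given drug i.p. in corn oil vehicle, killed by decapitation at 3, 6 or 12 h; brains flash-frozen, homogenized in 5 volumes ice-cold water. Homogenate deproteinized in ice-cold methanol, centrifuged, OPA/isobutyryl-L-cysteine derivatized; HPLC with fluorescence detection, C18 column at 30 °C. Expressed as % of vehicle control; N = 3–5 per group.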

Series [7] has as its system Rattus norvegicus. The series can be described thus: Ex vivo inhibition of GABA-transaminase in Sprague-Dawley rat whole brain at 30 mg/kg, ip after 3 hrs relative to control. The format is functional. The conditions noted are these: route intraperitoneal. The method, boiled down:
(§4)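 Male Sprague–Dawley rats (~300 g) dosed i.p. in corn oil, killed 3, 6 or 12 h later; whole-brain homogenate (5 volumes ice-cold water). GABA-T measured radiochemically: homogenate incubated with radiolabeled GABA in buffer containing pyridoxal phosphate, products isolated with tri-n-octylamine liquid anion exchanger, scintillation counting. Activity as % of vehicle control; N = 4–5 per group.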

The test system of series [8] is Rattus norvegicus. The series can be described thus: Ex vivo inhibition of GABA-transaminase in Sprague-Dawley rat whole brain at 30 mg/kg, ip after 12 hrs relative to control. The format is functional. The conditions noted are these: route intraperitoneal. The method, boiled down: as §4
For series [9], the system named is Rattus norvegicus. The series can be described thus: Ex vivo inhibition of monoamine oxidase A in Sprague-Dawley rat whole brain at 30 mg/kg, ip. Details: dose 30 mg/kg. The class given is functional. The method, boiled down:
(§5)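 Male Sprague–Dawley rats (~300 g) dosed i.p. in corn oil, killed at 3, 6 or 12 h; whole-brain water homogenate diluted in 0.2 M potassium phosphate pH 7.4. Activity as % of vehicle control; N = 3–6 per group.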

Series [10] deals with Rattus norvegicus. The series can be described thus: Ex vivo inhibition of monoamine oxidase B in Sprague-Dawley rat whole brain at 30 mg/kg, ip. The class given is functional. Details: dose 30 mg/kg. The method, boiled down:
as §5

Series [11] has as its system Rattus norvegicus. The series can be described thus: Ex vivo increase in brain GABA level in Sprague-Dawley rat whole brain at 30 mg/kg, ip after 3 hrs relative to control. The class given is functional. As to conditions: route intraperitoneal. The method in brief:
as §3

Series [12] relates to Rattus norvegicus. Description: Ex vivo inhibition of GABA-transaminase in Sprague-Dawley rat whole brain at 30 mg/kg, ip after 6 hrs relative to control. The class given is functional. The conditions noted are these: route intraperitoneal. The method, boiled down: as §4

Structures are written as SMILES. Active and inactive are the calls of the source. The calls are words filed in the database; no cut-off is given here. A value given as a limit tells only on which side of the number the result lay.

Take `C#CCN/N=C/Cc1ccccc1C`: the outcome in series [1] and in [2] was inactive.

For `C#CCN(CC#C)/N=C/Cc1ccccc1OC`, the outcome in series [1] and in series [2] was inactive.

Take `C#CCN(CC#C)/N=C/Cc1ccccc1Cl`: the outcome in series [1] and in series [2] was inactive.

With `C#CCN/N=C/Cc1ccc(C)cc1`, the outcome in series [1] and in series [2] was inactive.

For the compound `C#CCN(CC#C)/N=C/Cc1ccc(F)cc1`, the outcome in series [1] and in [2] was inactive.

For the compound `C#CCN(CC#C)/N=C/Cc1ccccc1C(F)(F)F`, the result in series [1] and in [2] was inactive.

For `C#CCN/N=C/Cc1ccc(C(F)(F)F)cc1`, the outcome in series [1] and in series [2] was inactive.

In the case of `C#CCN(CC#C)/N=C/Cc1cccc(C)c1`, the outcome in series [1] and in [2] was inactive.

As to `C#CCN/N=C/Cc1ccccc1F`, the outcome in series [1] and in series [2] was inactive.

For `C#CCN/N=C/Cc1cccc(F)c1`, the result in series [1] and in series [2] was inactive.

For `C#CCN(CC#C)/N=C/Cc1cccc(OC)c1`, the result in series [1] and in series [2] was inactive.

As to `C#CCN(CC#C)/N=C/Cc1ccc(Cl)cc1`, the result in series [1] and in series [2] was inactive.

Turning to `C#CCN(CC#C)/N=C/Cc1ccccc1F`, the outcome in series [1] and in [2] was inactive.

Compound `NNCCc1ccccc1` [PHENELZINE] came in with an inhibition (INH) in [3] above 95%.

Regarding `C#CCN(CC#C)/N=C/Cc1cccc(C(F)(F)F)c1`, the result in series [1] and in [2] was inactive.

Consider `C#CCN(CC#C)/N=C/Cc1cccc(F)c1`, for which the outcome in series [1] and in [2] was inactive.

On to `C#CCN/N=C/Cc1ccccc1`, for which the result in [1] and in series [2] was inactive. Moreover, the outcome with Rattus norvegicus [4] was Active. Also, the Activity in the series on Rattus norvegicus [5] is 216%.

As for `C#CCN/N=C/Cc1cccc(OC)c1`, the outcome in series [1] and in series [2] was inactive.

On to `C#CCN(CC#C)/N=C/Cc1ccc(C(F)(F)F)cc1`, for which the outcome in series [1] and in [2] was inactive.

`C#CCN(CC#C)/N=C/Cc1ccccc1C`: the result in series [1] and in series [2] was inactive.

For `C#CCN/N=C/Cc1ccc(OC)cc1`, the outcome in [1] and in series [2] was inactive.

Consider `C#CCN/N=C/Cc1cccc(C(F)(F)F)c1`, for which the result in series [1] and in series [2] was inactive.

Take `C#CCN/N=C/Cc1ccc(Cl)cc1`: the outcome in series [1] and in [2] was inactive.

In the case of `C#CCN/N=C/Cc1cccc(Cl)c1`, the result in [1] and in [2] was inactive.

Consider `C#CCN/N=C/Cc1ccccc1C(F)(F)F`, for which the outcome in [1] and in series [2] was inactive.

On to `C#CCN(CC#C)/N=C/Cc1ccc(C)cc1`, for which the outcome in [1] and in series [2] was inactive.

For the compound `C#CCN(CC#C)/N=C/Cc1ccc(OC)cc1`, the result in series [1] and in [2] was inactive.

As for `C#CCN/N=C/Cc1ccccc1Cl`, the result in series [1] and in series [2] was inactive.

With `C#CCN/N=C/Cc1ccc(F)cc1`, the result in series [1] and in series [2] was inactive.

Consider `C#CCN/N=C/Cc1cccc(C)c1`, for which the result in series [1] and in [2] was inactive.

For `C#CCN(CC#C)/N=C/Cc1cccc(Cl)c1`, the outcome in [1] and in series [2] was inactive.

`C#CCN/N=C/Cc1ccccc1OC`: the outcome in series [1] and in series [2] was inactive.

As for `N/N=C\Cc1ccccc1`, the results for the Activity in the series on Rattus norvegicus [6] and with Rattus norvegicus [11] were 489% and 418%, respectively. This compound showed an inhibition in series [1] of 10%. The results for the inhibition in vivo at 30 mg/kg in the series with Rattus norvegicus [7], with Rattus norvegicus [8] and in the series with Rattus norvegicus [12] were 66%, 70% and 66%, respectively. Also, the outcome with Rattus norvegicus [9] and in the series with Rattus norvegicus [10] was inactive.

The term inhibition denotes the drop in the measured response relative to a control, in per cent. Low readings indicate a response near the control, high ones a response far below the control. What is called inhibition in vivo is the relative decrease from the control value, in per cent. Read a high inhibition in vivo as strong suppression.
